Data taken from article PMC2645950 (Journal of medicinal chemistry, 2008).
Residue numbers refer to the chain shown, from its start. pIC50: −log10 of the molar value. Blank lines part the entries; values can stand above or below the compound they belong to.

Key:
[1] = target: T1, human alkyltransferase (wild type) (Homo sapiens, UniProt P16455); assay: Inactivation of purified recombinant human alkyltransferase in vitro; assay type: biochemical; settings: for less effective than BG: ortho-substituted BG derivatives
T1 sequence (P16455 1-207): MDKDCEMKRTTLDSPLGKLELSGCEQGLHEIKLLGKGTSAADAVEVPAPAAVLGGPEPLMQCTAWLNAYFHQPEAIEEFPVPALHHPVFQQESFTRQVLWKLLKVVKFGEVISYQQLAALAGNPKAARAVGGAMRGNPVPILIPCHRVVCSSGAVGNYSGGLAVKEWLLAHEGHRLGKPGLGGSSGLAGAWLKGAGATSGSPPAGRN

Solubility = assay type: physicochemical; settings: at physiological pH
[2] = Stability in aqueous solution; assay type: physicochemical; settings: for rearrangement to N^6-substituted 2-aminoadenine in heated water: heating
HT29 cells = assay: Sensitization of HT29 cells to killing by BCNU; assay type: cell-based, human; settings: 2 h exposure prior to 40 μM BCNU; colony forming assay
Summary of the method: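 HT29 cells in RPMI 1640 with 10% FBS. 24 h after plating, cells get test compound at varied concentrations for 2 h, then 40 μM BCNU for 2 h. Medium is then replaced with inhibitor-containing, BCNU-free medium for 16–18 h. Cells are replated at 250–1000 per 25 cm2 flask and grown 8 days. Colonies are saline-washed, stained with 0.5% crystal violet in ethanol, and counted.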

[3] = target: T2, S159A mutant alkyltransferase (Homo sapiens, UniProt P16455, S159A); assay: Inactivation of purified S159A mutant alkyltransferase in vitro; assay type: biochemical; settings: 30 min at 37°C
T2 sequence (P16455 1-207 S159A): T1 sequence (P16455 1-207) with S159A

[4] = target: T1, human alkyltransferase (wild type); settings: cited from earlier work
alkyltransferase = settings: BG free base; cited from earlier work

Compound: NCc1cccc(COc2nc(N)nc3nc[nH]c23)c1 [Compound 2, O^6-[3-(Aminomethyl)benzyl]guanine]
solubility relative to BG (Solubility): approx. 1000 times | rearrangement to N^6-substituted 2-aminoadenine in heated water [2]: not observed | sensitizing HT29 cells to BCNU (HT29 cells): much more effective than compound 1

Compound: NCc1ccc(COc2nc(N)nc3nc[nH]c23)cc1 [Compound 1, O^6-[4-(Aminomethyl)benzyl]guanine]
rearrangement to N^6-substituted 2-aminoadenine in heated water [2]: not observed | pIC50 ([3]; ED50 + DNA, + DNA): 7.55 | pIC50 ([3]; ED50 No DNA, no DNA): 6.80

Compound: NCc1ccccc1COc1nc(N)nc2nc[nH]c12 [Compound 3, O^6-[2-(Aminomethyl)benzyl]guanine]
half life of rearrangement of 3 to 7 ([2]; aqueous solution, 37°C (0.1 M sodium phosphate buffer pH 7.4, followed by UV, first order kinetics)): 51 h | less effective than BG [1]: > 200 fold

Compound: Nc1nc(OCc2ccccc2)c2nc[nH]c2n1 [BG, O^6-Benzylguanine]
enhancement of inactivation of alkyltransferase by the presence of DNA [4]: 3–4 fold | rate constant for the reaction (alkyltransferase): ~600 M⁻¹ s⁻¹

Now from value to compound:

inhibition at 1000 µM ([1]; read-out: inhibition of alkyltransferase): < 10%
Compound: Nc1nc(NCc2ccccc2CO)c2[nH]cnc2n1 [Compound 7, N^6-[2-(Hydroxymethyl)benzyl]-2-aminoadenine]

less effective than BG [1]: > 200 fold
Compound: Cc1ccccc1COc1nc(N)nc2nc[nH]c12 [Compound 6, O^6-[2-(Methyl)benzyl]guanine]
